Measurements as given in ChEMBL document CHEMBL3108663, “Cembrane-type diterpenoids from the Chinese liverworts Chandonanthus hirtellus and C. birmensis” (J Nat Prod, 2014).
pIC50: −log10 of the molar value.

How the values were obtained:
Type in all cases: functional, cell-based
[1] = Cytotoxicity against rat PC12 cells after 24 hrs by MTT assay; settings: PC-12, 24 h
Outline: (§1)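 Cells plated 24 h before treatment, then exposed continuously to a range of compound concentrations for 24 h. MTT added and incubated 4 h at 37 °C under 5% CO2. Absorbance read at 570 nm. IC50 taken from plotted results with untreated cells set at 100%. Run at least three times; means ± SD of triplicates.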

[2] = Cytotoxicity against human A172 cells after 24 hrs by MTT assay; settings: A 172, 24 h; outline: as §1
NCI-H292 = test: Cytotoxicity against human NCI-H292 cells after 24 hrs by MTT assay; settings: NCI-H292, 24 h; outline: as §1
DU-145 = test: Cytotoxicity against human DU145 cells after 24 hrs by MTT assay; settings: DU-145, 24 h; outline: as §1
NCI-H1299 = test: Cytotoxicity against human NCI-H1299 cells after 24 hrs by MTT assay; settings: NCI-H1299, 24 h; outline: as §1
A549 = test: Cytotoxicity against human A549 cells after 24 hrs by MTT assay; settings: A549, 24 h; outline: as §1
PC-3 = test: Cytotoxicity against human PC3 cells after 24 hrs by MTT assay; settings: PC-3, 24 h; outline: as §1

Row | SMILES | pIC50 [1] | pIC50 [2] | pIC50 (NCI-H292) | pIC50 (DU-145) | pIC50 (NCI-H1299) | pIC50 (A549) | pIC50 (PC-3)
1 | CC(=O)O[C@@]1(C)CCC(=O)[C@@H](C)CCC[C@]2(C)O[C@H]2C(=O)C(=C(C)C)CC1 | 4.61 | 4.64 | 4.67 | 4.36 | 4.76 | 4.51 | 4.61
2 | CC(=O)O[C@@]1(C)CCC(=O)[C@H](C)CCC[C@]2(C)O[C@H]2C(=O)C(=C(C)C)CC1 | 4.36 | 4.50 | 4.41 | < 4.30 | 4.71 | < 4.30 | 4.35
3 | CC(=O)O[C@@]1(C)CCC(=O)/C(C)=C/CC[C@]2(C)O[C@H]2C(=O)C(=C(C)C)CC1 | 4.39 | 4.43 | 4.31 | < 4.30 | 4.39 | < 4.30 | < 4.30
4 | CC(=O)O[C@]1(C)CCC(=C(C)C)C(=O)[C@@H]2O[C@@]2(C)CC/C=C(\C)[C@H](O)CC1 | 4.52 | < 4.30 | < 4.30 | < 4.30 | 4.68 | 4.67 | < 4.30
5 | CC(=O)O[C@@]1(C)C/C=C2\O[C@H](C[C@@H]2C)C[C@]2(C)O[C@H]2C(=O)C(=C(C)C)CC1 | 4.39 | < 4.30 | < 4.30 | < 4.30 | 4.55 | < 4.30 | < 4.30
6 | CC(=O)O[C@]1(C)CCC(=C(C)C)C(=O)[C@@H]2O[C@@]2(C)C[C@H]2C[C@H](C)[C@@](O)(CC1)O2 | 4.43 | < 4.30 | < 4.30 | < 4.30 | 4.63 | < 4.30 | < 4.30
7 | CC(=O)O[C@@]1(C)CCC/C(C)=C/CC[C@@]2(C)O[C@@H]2C(=O)C(=C(C)C)CC1 | 4.33 | < 4.30 | < 4.30 | < 4.30 | 4.38 | < 4.30 | < 4.30
8 | CC(C)=C1CC[C@]2(C)CC[C@]3(O[C@H](C[C@@H]3C)C[C@]3(C)O[C@H]3C1=O)O2 | 4.44 | < 4.30 | < 4.30 | < 4.30 | < 4.30 | < 4.30 | < 4.30
9 | CC(C)=C1CC[C@]2(C)CC[C@]3(O[C@H](C[C@H]3C)C[C@]3(C)O[C@H]3C1=O)O2 | < 4.30 | < 4.30 | 4.32 | < 4.30 | < 4.30 | < 4.30 | < 4.30
10 | CC(=O)O[C@H]1C[C@]2(C)O[C@H]2CC/C(C)=C/[C@@H](OC(C)=O)[C@]2(C)[C@@H]1[C@H]([C@]1(C)CO1)C[C@@H]2OC(C)=O | < 4.30 | < 4.30 | < 4.30 | < 4.30 | < 4.30 | < 4.30 | < 4.30
11 | CC(C)[C@H]1CC[C@]2(C)C[C@]3(O)C(=CC(=O)[C@H]3C)[C@@H](C)CC[C@@H]12 [ANADENSIN] | 4.51 | < 4.30 | < 4.30 | < 4.30 | 4.46 | < 4.30 | < 4.30
